Experimental data from ChEMBL document CHEMBL4765239, “Discovery of a Novel Highly Selective Histamine H4 Receptor Antagonist for the Treatment of Atopic Dermatitis” (J Med Chem, 2018).
Calls of active or inactive are those of the source. The rule behind the calls is not given here.

Columns and labels:
[1] = Tmax in ICR mouse at 2 mg/kg, po measured upto 24 hrs by LC-MS/MS analysis; type: ADME, organism-based; details: in vivo
In short: (§1)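 Female ICR mice, n=3 per group, given test compound orally. Blood sampled at 0.5, 1, 2, 4, 7 and 24 h post dose; plasma levels quantified by LC-MS/MS. Parameters from non-compartmental analysis.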

[2] = target: Histamine H1 receptor (Homo sapiens) (UniProt P35367); experiment: Displacement of [3H]pyrilamine from recombinant human histamine H1 receptor after 60 mins by scintillation counting analysis
Chain of Histamine H1 receptor (Homo sapiens) (P35367 whole entry): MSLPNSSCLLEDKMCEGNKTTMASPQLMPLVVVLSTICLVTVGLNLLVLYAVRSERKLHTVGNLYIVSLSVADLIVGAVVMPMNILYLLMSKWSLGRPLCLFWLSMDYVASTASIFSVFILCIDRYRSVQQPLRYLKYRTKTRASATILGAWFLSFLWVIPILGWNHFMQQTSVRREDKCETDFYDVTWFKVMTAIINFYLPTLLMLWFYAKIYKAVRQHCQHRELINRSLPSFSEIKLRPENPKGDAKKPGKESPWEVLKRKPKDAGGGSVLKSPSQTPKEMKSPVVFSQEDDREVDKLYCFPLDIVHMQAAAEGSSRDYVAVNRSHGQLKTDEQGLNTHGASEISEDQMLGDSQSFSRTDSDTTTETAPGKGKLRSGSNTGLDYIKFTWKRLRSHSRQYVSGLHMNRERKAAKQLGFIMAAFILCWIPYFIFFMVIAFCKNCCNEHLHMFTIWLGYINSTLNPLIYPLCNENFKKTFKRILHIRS

[3] = Cmax in ICR mouse at 2 mg/kg, po measured upto 24 hrs by LC-MS/MS analysis; type: ADME, organism-based; parameters: route oral, dose 2 mg/kg, time <=24; details: in vivo; in short: as §1
Mus musculus [4] = experiment: Antiinflammatory activity in oxazolone-induced Balb/c mouse model of atopic dermatitis assessed as reduction of hyperplasia at 50 mg/kg, po BID administered 30 mins prior to oxazolone challenge for 3 weeks by hematoxylin and eosin staining based histopathological analysis; type: functional, organism-based
[5] = Tmax in ICR mouse at 10 mg/kg, po measured upto 24 hrs by LC-MS/MS analysis; type: ADME, organism-based; details: in vivo; in short: as §1
Mus musculus [6] = experiment: Antiinflammatory activity in oxazolone-induced Balb/c mouse model of atopic dermatitis assessed as reduction of epidermal thicken in skin lesions at 50 mg/kg, po BID administered 30 mins prior to oxazolone challenge for 3 weeks by hematoxylin and eosin staining based histopathological analysis; type: functional, organism-based
In short: (§2)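 Female BALB/c mice (n=8), abdomen shaved. Sensitized on day 0 with topical 1% oxazolone (50 µL) in acetone/corn oil 4:1. From day 7, right ear challenged with 0.2% oxazolone (25 µL) 3 times weekly; left ear got vehicle. Oral dosing twice daily, 30 min before challenge, for 3 weeks. Scratching counted for 1 h after challenge on day 25. Ear thickness measured; ear fixed in 4% paraformaldehyde, 3 µm paraffin sections stained with H&E for epidermal thickness. Mean ± S.E.M., t-test.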

Histamine H4 receptor [7] = target: T1, Histamine H4 receptor (Mus musculus, UniProt Q91ZY2); experiment: Antagonist activity at recombinant mouse histamine H4 receptor expressed in CHO-K1 cells assessed as inhibition of R-alpha-methylhistamine induced stimulation of [35S]-GTPgammaS binding by scintillation proximity assay; type: functional, cell membranes, Cell membrane
T1 sequence (Q91ZY2 whole entry): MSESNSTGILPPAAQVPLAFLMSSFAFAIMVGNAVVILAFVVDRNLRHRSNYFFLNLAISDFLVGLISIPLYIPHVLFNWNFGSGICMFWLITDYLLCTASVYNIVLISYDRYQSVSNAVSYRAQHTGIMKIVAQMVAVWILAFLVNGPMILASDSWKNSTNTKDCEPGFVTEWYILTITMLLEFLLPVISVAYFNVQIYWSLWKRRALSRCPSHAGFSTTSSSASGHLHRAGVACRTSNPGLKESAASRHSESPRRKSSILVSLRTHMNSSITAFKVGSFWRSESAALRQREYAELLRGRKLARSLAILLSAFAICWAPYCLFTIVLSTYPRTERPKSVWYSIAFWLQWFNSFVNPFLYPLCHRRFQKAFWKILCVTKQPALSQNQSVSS
In short: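 GTPγ35S binding on recombinant mouse H4R, run by an outside contractor. R-α-methylhistamine served as reference agonist and thioperamide as reference antagonist.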

Mus musculus [8] = experiment: Anti-pruritus activity in ICR mouse with histamine-induced itching assessed as reduction of scratching bouts administered orally 30 mins prior to histamine challenge and measured upto 20 mins; type: functional, organism-based; details: dose 2-50 mg/kg, time 50.0 min
[9] = AUC (all) in ICR mouse at 50 mg/kg, po measured upto 24 hrs by LC-MS/MS analysis; type: ADME, organism-based; parameters: route oral, dose 50 mg/kg, time <=24; details: in vivo; in short: as §1
[10] = target: T2, 5-hydroxytryptamine receptor 3A (Homo sapiens) (UniProt P46098); experiment: Displacement of [3H]BRL 43694 from human recombinant 5-HT3 receptor at 10 uM after 120 mins by scintillation counting analysis relative to control
T2 sequence (whole entry): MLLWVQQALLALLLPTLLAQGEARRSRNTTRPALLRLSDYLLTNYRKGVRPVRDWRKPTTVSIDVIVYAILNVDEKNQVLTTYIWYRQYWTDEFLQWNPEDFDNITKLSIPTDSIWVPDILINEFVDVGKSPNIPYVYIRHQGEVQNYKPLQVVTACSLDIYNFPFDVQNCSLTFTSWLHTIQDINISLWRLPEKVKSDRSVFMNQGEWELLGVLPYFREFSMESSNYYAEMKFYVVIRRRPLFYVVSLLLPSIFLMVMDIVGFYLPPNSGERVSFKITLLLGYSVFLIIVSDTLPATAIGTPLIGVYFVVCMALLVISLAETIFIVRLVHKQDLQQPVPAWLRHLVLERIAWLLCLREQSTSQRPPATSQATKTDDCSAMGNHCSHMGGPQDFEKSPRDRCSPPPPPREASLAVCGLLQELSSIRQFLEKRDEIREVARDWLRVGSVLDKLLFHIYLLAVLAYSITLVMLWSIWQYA

[11] = target: Histamine H2 receptor (Homo sapiens) (UniProt P25021); experiment: Displacement of [125I]-aminopotentidine from recombinant human histamine H2 receptor after 120 mins by radiometric scintillation counting analysis
Chain of Histamine H2 receptor (Homo sapiens) (P25021 whole entry): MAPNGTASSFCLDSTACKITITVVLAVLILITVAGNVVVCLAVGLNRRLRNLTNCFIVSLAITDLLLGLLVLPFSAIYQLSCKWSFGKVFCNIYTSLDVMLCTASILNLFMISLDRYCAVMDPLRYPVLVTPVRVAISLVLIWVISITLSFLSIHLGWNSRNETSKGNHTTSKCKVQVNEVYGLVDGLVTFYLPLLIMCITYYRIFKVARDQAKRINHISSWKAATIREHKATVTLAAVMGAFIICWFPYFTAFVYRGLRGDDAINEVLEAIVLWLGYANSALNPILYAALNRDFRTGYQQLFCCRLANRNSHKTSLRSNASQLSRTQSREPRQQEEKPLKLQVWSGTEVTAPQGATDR

[12] = Cmax in ICR mouse at 50 mg/kg, po measured upto 24 hrs by LC-MS/MS analysis; type: ADME, organism-based; parameters: route oral, dose 50 mg/kg, time <=24; details: in vivo; in short: as §1
Mus musculus [13] = experiment: Anti-pruritus activity in ICR mouse with histamine-induced itching assessed as reduction of scratching bouts at 50 mg/kg, po administered 30 mins prior to histamine challenge and measured upto 20 mins; type: functional; details: 50 min
In short: (§3)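 Female ICR mice (n=8-10 per group), back skin clipped 24 h before. Oral dose in 20% hydroxypropyl-β-cyclodextrin given 30 min before intradermal pruritogen in saline: histamine 300 nmol, substance P 100 nmol or C48/80 100 µg. Scratching bouts counted from video for 20 min after injection. Mean ± S.E.M., Student's t-test.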

Histamine H3 receptor = Histamine H3 receptor (Homo sapiens, UniProt Q9Y5N1); experiment: Displacement of [3H]-N-alpha-methylhistamine from recombinant human histamine H3 receptor after 60 mins by radiometric scintillation counting analysis
Chain of Histamine H3 receptor (Q9Y5N1 whole entry): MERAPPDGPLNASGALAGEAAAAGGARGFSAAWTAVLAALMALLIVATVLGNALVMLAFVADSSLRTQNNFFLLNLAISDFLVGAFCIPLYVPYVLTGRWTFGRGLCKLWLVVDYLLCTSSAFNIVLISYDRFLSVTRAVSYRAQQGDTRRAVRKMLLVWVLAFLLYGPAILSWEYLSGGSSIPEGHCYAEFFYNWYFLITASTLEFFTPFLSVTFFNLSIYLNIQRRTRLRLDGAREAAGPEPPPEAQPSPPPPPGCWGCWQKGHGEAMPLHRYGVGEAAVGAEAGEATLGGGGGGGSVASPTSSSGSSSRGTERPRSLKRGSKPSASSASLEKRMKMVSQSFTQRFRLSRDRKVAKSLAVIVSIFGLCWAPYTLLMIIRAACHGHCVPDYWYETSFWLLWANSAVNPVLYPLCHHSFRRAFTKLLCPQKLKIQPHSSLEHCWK

Mus musculus [14] = experiment: Anti-pruritus activity in ICR mouse with C48/80-induced itching assessed as reduction of scratching bouts at 50 mg/kg, po administered 30 mins prior to […] and measured upto 20 mins; type: functional, organism-based; details: time 50.0 min; in short: as §3
Histamine H4 receptor [15] = target: Histamine H4 receptor (Homo sapiens, UniProt Q9H3N8); experiment: Antagonist activity at recombinant human histamine H4 receptor expressed in CHO-K1 cells assessed as inhibition of R-alpha-methylhistamine induced stimulation of [35S]-GTPgammaS binding by scintillation proximity assay; type: functional, cell membranes, Cell membrane
In short: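 Functional [35S]GTPγS binding on recombinant human H4R. Antagonism was measured against the reference agonist R-α-methylhistamine, with JNJ10191584 as the reference antagonist. Run by a contract lab.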

[16] = Cmax in ICR mouse at 10 mg/kg, po measured upto 24 hrs by LC-MS/MS analysis; type: ADME, organism-based; parameters: route oral, dose 10 mg/kg, time <=24; details: in vivo; in short: as §1
Mus musculus [17] = experiment: Antiinflammatory activity in oxazolone-induced Balb/c mouse model of atopic dermatitis assessed as reduction of ear thickness at 50 mg/kg, po BID administered 30 mins prior to oxazolone challenge for 3 weeks and measured on day 27; type: functional, organism-based; in short: as §2

Tmax [1]: 30 min
Activity [2]: inactive
Cmax [3]: 180 ng/mL
Tmax [5]: 30 min
IC50 (Histamine H4 receptor [7]): 690 nM
AUC at 24 h [9]: 62600 ng·h/mL
inhibition [10]: 14%
Activity [11]: inactive
Cmax [12]: 7690 ng/mL
Activity (Histamine H3 receptor): inactive
IC50 (Histamine H4 receptor [15]): 28 nM
Cmax [16]: 1820 ng/mL
SMILES: CNC1CN(c2nc3ncc(Br)cc3n3nnnc23)C1
Activity (Mus musculus [4]): Active
Activity (Mus musculus [6]): Active
Activity (Mus musculus [8]): Dose-dependent effect
inhibition in vivo at 50 mg/kg (Mus musculus [13]): 100%
Activity (Mus musculus [14]): Active
Activity (Mus musculus [17]): Active
